ChEMBL document CHEMBL4373735, “N-alkyl-hydroxybenzoyl anilide hydroxamates as dual inhibitors of HDAC and HSP90, downregulating IFN-γ induced PD-L1 expression” (Eur J Med Chem, 2020)
pIC50: −log10 of the molar value.

Tests used:
Histone deacetylase = format: cell-based, Homo sapiens; conditions: hela
A549 = test: Antiproliferative activity against human A549 cells assessed as cell growth inhibition after 48 hrs by sulforhodamine B assay; format: functional
Outline: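 Cells seeded at 5000/well overnight; baseline plate fixed with 10% TCA at time of compound addition (T0). Treated with DMSO or graded doses for 48 h, fixed with 10% TCA, stained with 0.4% (w/v) SRB in 1% acetic acid, washed with 1% acetic acid, dye solubilised in 10 mM Trizma base, absorbance at 515 nm. GI50 from T0-corrected growth; at least three independent experiments, SD reported.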

HCT-116 = test: cells; format: functional; conditions: Homo sapiens, HCT-116, 48 h
NCI-H1975 = test: cells; format: functional; conditions: Homo sapiens, NCI-H1975, 48 h
[1] = molecular target: Heat shock protein HSP 90-alpha (Homo sapiens, UniProt P07900); test: Inhibition of FITC-geldanamycin binding to recombinant human full-length C-terminal His-tagged HSP90alpha expressed in Escherichia coli after 3 hrs by fluorescence polarization assay
cells = format: ADME, cell-based; conditions: Homo sapiens, SC9
Histone deacetylase 1 = Histone deacetylase 1 (Homo sapiens, UniProt Q13547); test: Inhibition of HDAC1 (unknown origin)
Homo sapiens = organism: Homo sapiens; test: Selectivity ratio of IC50 for HDAC1 (unknown origin) to IC50 for HDAC6 (unknown origin)

Sequence of Histone deacetylase 1 (Q13547 whole entry): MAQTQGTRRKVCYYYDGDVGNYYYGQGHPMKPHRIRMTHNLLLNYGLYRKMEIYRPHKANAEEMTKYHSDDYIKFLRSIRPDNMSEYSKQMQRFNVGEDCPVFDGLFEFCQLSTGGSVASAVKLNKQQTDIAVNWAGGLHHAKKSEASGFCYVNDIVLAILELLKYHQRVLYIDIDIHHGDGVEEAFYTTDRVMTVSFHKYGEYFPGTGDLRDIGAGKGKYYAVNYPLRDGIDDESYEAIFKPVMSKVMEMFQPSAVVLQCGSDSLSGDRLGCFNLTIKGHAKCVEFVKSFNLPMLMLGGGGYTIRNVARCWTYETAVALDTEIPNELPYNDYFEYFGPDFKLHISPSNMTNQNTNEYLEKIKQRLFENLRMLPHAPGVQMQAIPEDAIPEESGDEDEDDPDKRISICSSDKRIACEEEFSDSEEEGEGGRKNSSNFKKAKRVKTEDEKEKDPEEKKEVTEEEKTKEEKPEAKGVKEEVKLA

Row | Ratio IC50 (Homo sapiens) | Compound | pIC50 (Histone deacetylase) | GI50 (A549; Homo sapiens, A549, 48 h) [nM] | GI50 (HCT-116) [nM] | GI50 (NCI-H1975) [nM] | pIC50 [1] | pIC50 (cells) | pIC50 (Histone deacetylase 1) | GI50 (A549) [nM]
1 |  | CC(C)c1cc(C(=O)N(C)c2ccc(NC(=O)CCCCCC(=O)NO)cc2)c(O)cc1O | 6.41 | 2830 | 3780 | 690 | 6.77 |  |  | 
2 |  | CC(C)c1cc(C(=O)Nc2cccc(NC(=O)CCCCCCC(=O)NO)c2)c(O)cc1O | 6.98 | > 10000 | 6230 | > 10000 | < 6.00 |  |  | 
3 |  | CC(C)c1cc(C(=O)Nc2ccc(NC(=O)CCCCCCC(=O)NO)cc2)c(O)cc1O | 6.38 | > 10000 | 5430 | > 10000 | < 6.00 |  |  | 
4 |  | CC(C)c1cc(C(=O)Nc2ccccc2NC(=O)CCCCCCC(=O)NO)c(O)cc1O | < 6.00 | > 10000 | 4920 | > 10000 | < 6.00 |  |  | 
5 |  | O=C(CCCCC[C@@H](NC(=O)c1ccccc1)C(=O)Nc1ccc2ncccc2c1)NO |  |  |  |  |  | 7.05 | 8.46 | 
6 |  | O=C(CCCCC[C@@H](NC(=O)c1ccccc1)C(=O)Nc1ccccc1)NO |  |  |  |  |  | 7.14 | 7.92 | 
7 |  | C=CCNC1=C2C[C@@H](C)C[C@H](OC)[C@H](O)[C@@H](C)/C=C(\C)[C@H](OC(N)=O)[C@@H](OC)/C=C\C=C(/C)C(=O)NC(=CC1=O)C2=O (stereo in doubt) [TANESPIMYCIN] | < 6.00 | 7.5 | 340 | 160 |  |  |  | 
8 |  | CC(C)c1cc(C(=O)N(C)c2ccc(NC(=O)CCCCCCCCC(=O)NO)cc2)c(O)cc1O | 6.17 | 1080 | 590 | 210 |  |  |  | 
9 | 51 | O=C(CCCCCCC(=O)Nc1ccc(-c2cn(Cc3ccc(F)cc3)nn2)cc1)NO |  |  |  |  |  |  |  | 
10 |  | O=C(CCCCCCC(=O)Nc1ccccc1)NO [VORINOSTAT] |  |  |  |  | < 6.30 |  |  | 1020
11 |  | CCN(C(=O)c1cc(C(C)C)c(O)cc1O)c1ccc(NC(=O)CCCCCCC(=O)NO)cc1 | 6.34 | 5630 | 3560 | 1380 | 6.73 |  |  | 
12 |  | CC(C)c1cc(C(=O)N(C)c2cccc(NC(=O)CCCCCCC(=O)NO)c2)c(O)cc1O | 6.68 | 2300 | 1170 | 1660 | 6.52 |  |  | 
13 |  | CC(C)c1cc(C(=O)N(c2ccc(NC(=O)CCCCCCC(=O)NO)cc2)C(C)C)c(O)cc1O | < 6.00 | > 10000 | > 10000 | > 10000 | < 6.00 |  |  | 
14 |  | CCN(C(=O)c1cc(C(C)C)c(O)cc1O)c1cccc(NC(=O)CCCCCCC(=O)NO)c1 | 6.90 | 1590 | 1120 | 940 | 6.84 |  |  | 
